The source of these data is ChEMBL document CHEMBL4033702, “Challenges in the development of an M4 PAM preclinical candidate: The discovery, SAR, and in vivo characterization of a series of 3-aminoazetidine-derived amides” (Bioorg Med Chem Lett, 2017).

Where “and” joins values, the source holds several entries; their conditions need not be identical. Identical values can stand only once. Some results are limits rather than exact numbers.

Data set [1] concerns the target T1, Muscarinic acetylcholine receptor M4 (Homo sapiens, UniProt P08173).
T1 sequence (P08173 whole entry): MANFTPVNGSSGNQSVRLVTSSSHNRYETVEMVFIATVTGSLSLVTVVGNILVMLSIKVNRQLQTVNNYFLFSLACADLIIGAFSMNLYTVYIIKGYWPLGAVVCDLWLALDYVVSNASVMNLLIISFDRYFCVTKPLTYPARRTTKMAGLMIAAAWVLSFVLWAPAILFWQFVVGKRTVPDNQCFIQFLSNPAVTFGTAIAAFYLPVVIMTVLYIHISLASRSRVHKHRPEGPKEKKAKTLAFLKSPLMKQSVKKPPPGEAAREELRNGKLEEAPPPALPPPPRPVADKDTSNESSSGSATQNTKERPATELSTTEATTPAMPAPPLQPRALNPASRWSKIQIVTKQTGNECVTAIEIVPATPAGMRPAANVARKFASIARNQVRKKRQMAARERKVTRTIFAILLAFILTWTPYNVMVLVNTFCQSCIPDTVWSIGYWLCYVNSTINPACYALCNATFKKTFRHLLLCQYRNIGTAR
Nature of the data set: Positive allosteric modulation of human M4 receptor expressed in CHO cells co-expressing Gqi5 assessed as increase in acetylcholine-induced calcium mobilization.

For data set [2], the target named is T2, Muscarinic acetylcholine receptor M4 (Homo sapiens) (UniProt P08173).
T2 sequence (whole entry): T1 sequence (P08173 whole entry)
Nature of the data set: Positive allosteric modulation of human M4 receptor expressed in CHO cells co-expressing Gqi5 assessed as increase in acetylcholine-induced calcium mobilization relative to acetylcholine. The data set is classed as functional, cell-based. A digest of the protocol:
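Calcium mobilization in CHO cells stably co-expressing hM4 and Gqi5, tested in the presence of a fixed EC20 concentration of acetylcholine. Values are means of three independent experiments, each run in triplicate.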
(Calcium assays in cells follow changes in intracellular calcium, usually with a dye or a luminescent sensor.)

For data set [3], the species on record is Rattus norvegicus. Nature of the data set: Drug metabolism in Sprague-Dawley rat assessed as aldehyde oxidase-mediated metabolism at alpha to 4-pryidyl nitrogen. It is filed as ADME.
Data set [4] deals with T3, Muscarinic acetylcholine receptor M2 (Homo sapiens, UniProt P08172).
T3 sequence (P08172 whole entry): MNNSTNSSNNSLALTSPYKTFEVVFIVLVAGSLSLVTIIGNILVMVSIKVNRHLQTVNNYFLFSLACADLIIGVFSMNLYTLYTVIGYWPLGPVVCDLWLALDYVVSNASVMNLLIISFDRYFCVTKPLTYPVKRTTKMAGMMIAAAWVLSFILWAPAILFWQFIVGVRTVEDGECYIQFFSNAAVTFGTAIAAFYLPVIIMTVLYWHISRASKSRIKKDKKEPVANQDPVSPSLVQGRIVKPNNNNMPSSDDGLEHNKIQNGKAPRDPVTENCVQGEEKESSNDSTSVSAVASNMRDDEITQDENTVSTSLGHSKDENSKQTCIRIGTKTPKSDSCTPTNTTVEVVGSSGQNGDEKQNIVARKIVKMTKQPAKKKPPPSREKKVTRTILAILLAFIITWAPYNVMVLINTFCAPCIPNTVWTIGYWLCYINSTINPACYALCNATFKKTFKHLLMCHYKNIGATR
Nature of the data set: Activity at human M2 receptor assessed as increase in acetylcholine-induced calcium mobilization. The data set is classed as functional.

The nature of data set [5]: Clearance in Sprague-Dawley rat. It is filed as ADME. Particulars: in vivo. Summed up: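 IV and PO pharmacokinetics in male Sprague-Dawley rats, n = 1–3. The oral dose was a 2–3 mg/kg solution. Plasma clearance, Vss and oral bioavailability were determined.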
Data set [6] in a line: Brain to plasma permeability coefficient, Kp of the compound in Sprague-Dawley rat administered as iv cassette dose measured at 0.25 hrs post dose. The data set is classed as ADME, organism-based. Particulars: for Kp: brain, 0.25 h; for Kp at 0.25 h: Sprague-Dawley, brain and plasma.
Data set [7] in a line: Ratio of unbound brain to plasma concentration in Sprague-Dawley rat administered as iv cassette dose measured at 0.25 hrs post dose. The data set is classed as ADME, organism-based.
In a further data set the test system is MDR1. Nature of the data set: Efflux ratio of permeability in MDCK2-MDR1 cells. The data set is classed as ADME, cell-based, Canis lupus familiaris. The following applies: dog, MDCK-MDR1.
For data set [8], the target named is T4, Muscarinic acetylcholine receptor M2 (Homo sapiens) (UniProt P08172).
T4 sequence (whole entry): T3 sequence (P08172 whole entry)
Nature of the data set: Activity at human M2 receptor assessed as increase in acetylcholine-induced calcium mobilization relative to acetylcholine. The data set is classed as functional.

Data set [9] relates to Rattus norvegicus. Nature of the data set: Reversal of amphetamine-induced hyperlocomotion in Sprague-Dawley rat at 10 mg/kg, po pretreated 30 mins post habituation in the chamber followed by amphetamine injection after 30 mins measured after 60 mins. The data set is classed as functional. A digest of the protocol:
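Male Sprague-Dawley rats, n = 6–24 per dose group, were habituated in the chamber for 30 min. The compound or vehicle (10% tween-80 in water, v/v) was then given orally. Amphetamine 0.75 mg/kg was injected subcutaneously 30 min later. Total ambulations over t = 60–120 min gave % reversal of AHL, reported as mean ± SEM.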

Data set [10] is described as follows: Elimination half-life in Sprague-Dawley rat. The data set is classed as ADME. Particulars: in vivo, read-out: beta t1/2 (converted).

A word on the EC50: it is the concentration giving half of the maximal effect. As for `Cc1cccc(OC(=O)N2CC(NC(=O)c3sc4nnc(C)c(C)c4c3N)C2)c1`, the 50% effective concentration (EC50) in data set [1] came out at 0.067 µM. In addition, the %max in data set [2] was 85%.
On the same counts, the results for `Cc1nnc2sc(C(=O)NC3CN(c4cc(F)nc(F)c4)C3)c(N)c2c1C` are 0.011 µM and 84%.
As to `Cc1nnc2sc(C(=O)NC3CN(c4nc5ccccc5s4)C3)c(N)c2c1C`, the EC50 in [1] was found to be 0.439 µM. Further, the %max in data set [2] worked out at 87%.
`Cc1nnc2sc(C(=O)NC3CN(c4ccc(F)cc4)C3)c(N)c2c1C`: in [1], the EC50 came to 0.282 µM. In addition, in data set [2], the %max was determined as 77%.
In the same order, the values of `Cc1nnc2sc(C(=O)NC3CN(C(=O)c4ccccc4)C3)c(N)c2c1C` are 0.773 µM and 85%.
In the same order, the values of `Cc1nnc2sc(C(=O)NC3CN(c4ccccc4F)C3)c(N)c2c1C` are 0.028 µM and 82%.
For `Cc1nnc2sc(C(=O)NC3CN(c4ccncc4Cl)C3)c(N)c2c1C`, in data set [1], the EC50 came out at 0.008 µM. The %max in data set [2] was 86%. Besides, in the data set listed under Rattus norvegicus [3], the Drug metabolism entry is listed as “Metabolite_Detected”.
Usually clearance stands for a measure of how efficiently the substance is removed, as volume per time. A lower clearance goes with a low capacity for elimination. For orientation: Kp means the ratio of the level in a tissue or fluid to that in plasma or blood. The term efflux ratio denotes the permeability from basolateral to apical divided by that in the opposite direction, in the common usage. As to `Cc1nnc2sc(C(=O)NC3CN(C(=O)c4ccncc4)C3)c(N)c2c1C`, the figures for the EC50 in [1] and in [4] were 0.179 µM and greater than 10 µM, respectively. The %max in data set [2] was 85%. In data set [5], this molecule came in with a clearance of 0.186 L/h/kg. The Kp in [6] stood at 0.03. Further, the “K(p,uu,brain)” value in data set [7] is 0.37. In addition, the efflux ratio in the data set with MDR1 came to 96.
Turning to `Cc1nnc2sc(C(=O)NC3CN(c4ccccc4)C3)c(N)c2c1C`, the EC50 in data set [1] stood at 0.025 µM; in [4], 1.78 µM. The %max in data set [2] turned out to be 85%; in [8], 58%. Moreover, the clearance in data set [5] was 2.7 L/h/kg. The Kp in data set [6] was found to be 0.57. Moreover, in [7], the “K(p,uu,brain)” value is recorded as 0.73.
As to `Cc1nnc2sc(C(=O)NC3CN(c4cnccn4)C3)c(N)c2c1C`, the EC50 in [1] was 0.078 µM and 0.0741 µM. Also, the %max in [2] amounted to 80%. The Kp at 0.25 h in data set [6] is less than 0.05.
For the molecule `COc1cc(N2CC(NC(=O)c3sc4nnc(C)c(C)c4c3N)C2)ccn1`, in data set [1], the concentration for a half-maximal effect (EC50) was 0.051 µM. In addition, in [2], the %max turned out to be 86%. Besides, in the data set listed under Rattus norvegicus [3], the Drug metabolism result is recorded as “Metabolite_Detected”.
For `COc1cncc(N2CC(NC(=O)c3sc4nnc(C)c(C)c4c3N)C2)c1`, the EC50 in [1] worked out at 0.017 µM. Besides, the %max in [2] turned out to be 88%. In data set [6], the partition ratio (Kp) is given as less than 0.05.
In the case of `Cc1nnc2sc(C(=O)NC3CN(C(=O)c4ccccn4)C3)c(N)c2c1C`, the EC50 in data set [1] came out at 0.564 µM. Besides, the %max in data set [2] turned out to be 91%.
On to `Cc1nnc2sc(C(=O)NC3CN(c4ccc(F)cc4F)C3)c(N)c2c1C`, for which the half-maximal effective concentration (EC50) in data set [1] is 0.037 µM. For the same molecule, in [2], the %max came out at 94%.
On the same counts, the results for `COc1ccc(N2CC(NC(=O)c3sc4nnc(C)c(C)c4c3N)C2)cc1` are 1.29 µM and 81%.
In the same order, the values of `Cc1nnc2sc(C(=O)NC3CN(c4ccc(S(=O)(=O)C(F)(F)F)cc4)C3)c(N)c2c1C` are 0.934 µM and 86%.
On the same counts, the results for `Cc1nnc2sc(C(=O)NC3CN(c4ccnc(Cl)c4)C3)c(N)c2c1C` are 0.185 µM and 87%.
`Cc1nnc2sc(C(=O)NC3CN(c4cncnc4)C3)c(N)c2c1C`: the EC50 in [1] was 0.041 µM and 0.0389 µM. Further, the %max in data set [2] came to 89%. The molecule further yielded a Kp at 0.25 h in [6] of less than 0.05.
With `Cc1nnc2sc(C(=O)NC3CN(C(=O)OCc4ccccc4)C3)c(N)c2c1C`, the EC50 in data set [1] amounted to 0.03 µM. For the same molecule, the %max in data set [2] was determined as 81%.
With `Cc1nnc2sc(C(=O)NC3CN(c4nc5cccnc5s4)C3)c(N)c2c1C`, the figures for the 50% effective concentration (EC50) in data set [1] and in data set [4] were 0.106 µM and 0.22 µM, respectively. Moreover, the %max in data set [2] is 81%. The molecule also yielded a Kp in data set [6] of 0.17. The “K(p,uu,brain)” value in data set [7] was 1.3. Moreover, the Activity in the data set with Rattus norvegicus [9] is 16%.
Take `Cc1nnc2sc(C(=O)NC3CN(c4cccnc4)C3)c(N)c2c1C`: in data set [1], the EC50 was 0.034 µM and 0.0331 µM. In addition, the %max in data set [2] came to 96%. In data set [6], the Kp at 0.25 h is less than 0.05.
Take `Cc1nnc2sc(C(=O)NC3CN(c4cccnc4F)C3)c(N)c2c1C`: the EC50 in data set [1] is 0.029 µM. For the same molecule, the %max in data set [2] stood at 82%.
As to `Cc1nnc2sc(C(=O)NCc3ccc(S(=O)(=O)C(F)(F)F)cc3)c(N)c2c1C`, the Activity in the data set on Rattus norvegicus [9] was 62%.
In the case of `Cc1nnc2sc(C(=O)NC3CN(c4ccc(S(=O)(=O)C(F)F)cc4)C3)c(N)c2c1C`, the EC50 in data set [1] was 0.325 µM. The %max in [2] is 75%.
On the same counts, the results for `Cc1nnc2sc(C(=O)NC3CN(c4nc5ccccc5o4)C3)c(N)c2c1C` are 0.419 µM and 89%.
On to `Cc1nnc2sc(C(=O)NC3CN(c4cncc(F)c4)C3)c(N)c2c1C`, for which, in data set [1], the EC50 was found to be 0.016 µM. In addition, the %max in data set [2] was 90%.
In the case of `Cc1nnc2sc(C(=O)NC3CN(C(=O)Oc4ccccc4)C3)c(N)c2c1C`, the figures for the EC50 in [1] and in data set [4] were 0.023 µM and 2.65 µM, respectively. Besides, in [2], the %max came out at 96%. Besides, the half-life in data set [10] was less than 30 min.
For the molecule `Cc1nnc2sc(C(=O)NC3CN(c4ccccn4)C3)c(N)c2c1C`, in data set [1], the 50% effective concentration (EC50) was 0.124 µM. Also, the %max in [2] stood at 81%.
`Cc1nnc2sc(C(=O)NC3CN(c4ccc(F)c(F)c4)C3)c(N)c2c1C`: the 50% effective concentration (EC50) in [1] is 0.0288 µM and 0.03 µM. The %max in data set [2] is 84%. Moreover, the clearance in [5] turned out to be 0.264 L/h/kg.
Consider `Cc1nnc2sc(C(=O)NC3CN(C(=O)Nc4ccccc4)C3)c(N)c2c1C`, for which, in data set [1], the EC50 was found to be 0.217 µM. Besides, the %max in data set [2] came out at 89%.
For the molecule `Cc1nnc2sc(C(=O)NC3CN(c4ccncn4)C3)c(N)c2c1C`, the EC50 in [1] turned out to be 0.038 µM. Further, in [2], the %max turned out to be 83%. The Kp at 0.25 h in data set [6] was less than 0.05.
As to `Cc1nnc2sc(C(=O)NC3CN(S(=O)(=O)c4ccccc4)C3)c(N)c2c1C`, the EC50 in data set [1] is 0.268 µM and 0.263 µM. For the same molecule, the %max in data set [2] was 70%.
As to `COc1cccc(N2CC(NC(=O)c3sc4nnc(C)c(C)c4c3N)C2)c1`, in data set [1], the EC50 is 0.141 µM and 0.132 µM. Besides, the %max in data set [2] was found to be 77%.
